According to ChEMBL document CHEMBL1268917, “Synthesis and biological evaluation of radio-iodinated benzimidazoles as SPECT imaging agents for NR2B subtype of NMDA receptor” (Bioorg Med Chem, 2010):

Tests used:
[1] = molecular target: Glutamate receptor ionotropic, NMDA 2B (Rattus norvegicus, UniProt Q00960); test: Displacement of [3H]ifenprodil from NR2B receptor in rat cortical synaptic membranes; assay type: cell membranes, Membrane
[2] = molecular target: Glutamate receptor ionotropic, NMDA 2B (Rattus norvegicus) (UniProt Q00960); test: Binding affinity to NR2B receptor in rat cerebellum at 0.09 to 0.14 nM after 30 mins by autoradiography in presence of DTG relative to control; assay type: tissue-based; conditions: tested as the 125I-labelled form
How it was run: (§1)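 Rinsed three times 3 min in cold buffer with 1% BSA, dipped in cold water, air-dried, exposed to imaging plates; PSL per mm² in ROIs. Expressed as % control binding; at least triplicate slices from three rats.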

[3] = Octanol-buffer partition coefficient, log D of the compound at pH 7.4; assay type: physicochemical
[4] = molecular target: Glutamate receptor ionotropic, NMDA 2B (Rattus norvegicus) (UniProt Q00960); test: Binding affinity to NR2B receptor in rat hippocampus at 0.09 to 0.14 nM after 30 mins by autoradiography in presence of Ro-256981 relative to control; assay type: tissue-based; conditions: tested as the 125I-labelled form; how it was run: as §1
[5] = molecular target: Glutamate receptor ionotropic, NMDA 2B (Rattus norvegicus) (UniProt Q00960); test: Binding affinity to NR2B receptor in rat cerebral cortex at 0.09 to 0.14 nM after 30 mins by autoradiography in presence of Ro-256981 relative to control; assay type: tissue-based; conditions: tested as the 125I-labelled form; how it was run: as §1
[6] = Lipophilicity, log P of the compound; assay type: physicochemical; conditions: octanol/water
[7] = molecular target: Glutamate receptor ionotropic, NMDA 2B (Rattus norvegicus) (UniProt Q00960); test: Binding affinity to NR2B receptor in rat hippocampus at 0.09 to 0.14 nM after 30 mins by autoradiography in presence of DTG relative to control; assay type: tissue-based; conditions: tested as the 125I-labelled form; how it was run: as §1
[8] = molecular target: Glutamate receptor ionotropic, NMDA 2B (Rattus norvegicus) (UniProt Q00960); test: Binding affinity to NR2B receptor in rat cerebellum at 0.09 to 0.14 nM after 30 mins by autoradiography in presence of Ro-256981 relative to control; assay type: tissue-based; conditions: tested as the 125I-labelled form; how it was run: as §1
[9] = molecular target: Glutamate receptor ionotropic, NMDA 2B (Rattus norvegicus) (UniProt Q00960); test: Binding affinity to NR2B receptor in rat cerebral cortex at 0.09 to 0.14 nM after 30 mins by autoradiography in presence of prazosin relative to control; assay type: tissue-based; conditions: tested as the 125I-labelled form; how it was run: as §1
[10] = molecular target: Glutamate receptor ionotropic, NMDA 2B (Rattus norvegicus) (UniProt Q00960); test: Binding affinity to NR2B receptor in rat hippocampus at 0.09 to 0.14 nM after 30 mins by autoradiography in presence of prazosin relative to control; assay type: tissue-based; conditions: tested as the 125I-labelled form; how it was run: as §1
[11] = molecular target: Glutamate receptor ionotropic, NMDA 2B (Rattus norvegicus) (UniProt Q00960); test: Binding affinity to NR2B receptor in rat cerebellum at 0.09 to 0.14 nM after 30 mins by autoradiography in presence of prazosin relative to control; assay type: tissue-based; conditions: tested as the 125I-labelled form; how it was run: as §1
[12] = molecular target: Glutamate receptor ionotropic, NMDA 2B (Rattus norvegicus) (UniProt Q00960); test: Binding affinity to NR2B receptor in rat cerebral cortex at 0.09 to 0.14 nM after 30 mins by autoradiography in presence of DTG relative to control; assay type: tissue-based; conditions: tested as the 125I-labelled form; how it was run: as §1

Sequence of Glutamate receptor ionotropic, NMDA 2B (Rattus norvegicus) (Q00960 27-1482 limits assumed): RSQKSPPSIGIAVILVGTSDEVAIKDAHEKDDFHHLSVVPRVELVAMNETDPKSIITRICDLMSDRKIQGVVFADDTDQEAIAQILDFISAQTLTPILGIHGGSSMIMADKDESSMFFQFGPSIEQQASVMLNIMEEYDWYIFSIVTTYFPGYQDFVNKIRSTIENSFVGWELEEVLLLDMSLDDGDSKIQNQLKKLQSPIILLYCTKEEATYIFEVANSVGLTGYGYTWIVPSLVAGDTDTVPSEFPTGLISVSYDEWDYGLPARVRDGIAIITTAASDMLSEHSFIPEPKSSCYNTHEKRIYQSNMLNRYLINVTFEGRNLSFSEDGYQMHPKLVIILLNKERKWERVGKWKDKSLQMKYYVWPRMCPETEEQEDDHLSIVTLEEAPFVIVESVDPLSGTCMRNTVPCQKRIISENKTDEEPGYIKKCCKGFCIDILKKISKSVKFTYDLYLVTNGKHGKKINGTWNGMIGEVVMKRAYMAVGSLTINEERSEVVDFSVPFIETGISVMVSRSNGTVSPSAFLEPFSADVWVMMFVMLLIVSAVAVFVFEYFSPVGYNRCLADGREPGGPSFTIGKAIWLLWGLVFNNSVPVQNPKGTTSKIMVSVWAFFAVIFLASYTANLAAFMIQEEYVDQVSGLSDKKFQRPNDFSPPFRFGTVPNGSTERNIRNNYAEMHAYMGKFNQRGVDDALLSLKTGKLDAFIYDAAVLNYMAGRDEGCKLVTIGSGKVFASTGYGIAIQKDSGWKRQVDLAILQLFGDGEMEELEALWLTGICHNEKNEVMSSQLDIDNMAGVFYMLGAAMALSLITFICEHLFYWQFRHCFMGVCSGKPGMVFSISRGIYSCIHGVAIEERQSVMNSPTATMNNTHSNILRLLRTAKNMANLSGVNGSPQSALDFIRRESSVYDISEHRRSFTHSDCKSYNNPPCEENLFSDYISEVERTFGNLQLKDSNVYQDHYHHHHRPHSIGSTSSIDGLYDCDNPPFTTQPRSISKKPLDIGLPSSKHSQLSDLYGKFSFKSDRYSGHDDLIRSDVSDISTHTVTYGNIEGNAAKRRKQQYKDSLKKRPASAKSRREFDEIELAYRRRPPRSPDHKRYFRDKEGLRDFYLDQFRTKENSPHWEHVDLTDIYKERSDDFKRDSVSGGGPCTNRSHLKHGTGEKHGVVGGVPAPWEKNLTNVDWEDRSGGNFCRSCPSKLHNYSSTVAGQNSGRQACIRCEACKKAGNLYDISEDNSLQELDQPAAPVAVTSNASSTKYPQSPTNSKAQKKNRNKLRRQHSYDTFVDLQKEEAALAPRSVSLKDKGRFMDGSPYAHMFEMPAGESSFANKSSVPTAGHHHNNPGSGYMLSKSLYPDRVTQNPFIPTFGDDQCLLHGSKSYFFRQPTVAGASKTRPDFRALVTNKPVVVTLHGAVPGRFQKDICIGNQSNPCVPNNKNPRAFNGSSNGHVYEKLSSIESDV
Sequence of Glutamate receptor ionotropic, NMDA 2B (Q00960 whole entry): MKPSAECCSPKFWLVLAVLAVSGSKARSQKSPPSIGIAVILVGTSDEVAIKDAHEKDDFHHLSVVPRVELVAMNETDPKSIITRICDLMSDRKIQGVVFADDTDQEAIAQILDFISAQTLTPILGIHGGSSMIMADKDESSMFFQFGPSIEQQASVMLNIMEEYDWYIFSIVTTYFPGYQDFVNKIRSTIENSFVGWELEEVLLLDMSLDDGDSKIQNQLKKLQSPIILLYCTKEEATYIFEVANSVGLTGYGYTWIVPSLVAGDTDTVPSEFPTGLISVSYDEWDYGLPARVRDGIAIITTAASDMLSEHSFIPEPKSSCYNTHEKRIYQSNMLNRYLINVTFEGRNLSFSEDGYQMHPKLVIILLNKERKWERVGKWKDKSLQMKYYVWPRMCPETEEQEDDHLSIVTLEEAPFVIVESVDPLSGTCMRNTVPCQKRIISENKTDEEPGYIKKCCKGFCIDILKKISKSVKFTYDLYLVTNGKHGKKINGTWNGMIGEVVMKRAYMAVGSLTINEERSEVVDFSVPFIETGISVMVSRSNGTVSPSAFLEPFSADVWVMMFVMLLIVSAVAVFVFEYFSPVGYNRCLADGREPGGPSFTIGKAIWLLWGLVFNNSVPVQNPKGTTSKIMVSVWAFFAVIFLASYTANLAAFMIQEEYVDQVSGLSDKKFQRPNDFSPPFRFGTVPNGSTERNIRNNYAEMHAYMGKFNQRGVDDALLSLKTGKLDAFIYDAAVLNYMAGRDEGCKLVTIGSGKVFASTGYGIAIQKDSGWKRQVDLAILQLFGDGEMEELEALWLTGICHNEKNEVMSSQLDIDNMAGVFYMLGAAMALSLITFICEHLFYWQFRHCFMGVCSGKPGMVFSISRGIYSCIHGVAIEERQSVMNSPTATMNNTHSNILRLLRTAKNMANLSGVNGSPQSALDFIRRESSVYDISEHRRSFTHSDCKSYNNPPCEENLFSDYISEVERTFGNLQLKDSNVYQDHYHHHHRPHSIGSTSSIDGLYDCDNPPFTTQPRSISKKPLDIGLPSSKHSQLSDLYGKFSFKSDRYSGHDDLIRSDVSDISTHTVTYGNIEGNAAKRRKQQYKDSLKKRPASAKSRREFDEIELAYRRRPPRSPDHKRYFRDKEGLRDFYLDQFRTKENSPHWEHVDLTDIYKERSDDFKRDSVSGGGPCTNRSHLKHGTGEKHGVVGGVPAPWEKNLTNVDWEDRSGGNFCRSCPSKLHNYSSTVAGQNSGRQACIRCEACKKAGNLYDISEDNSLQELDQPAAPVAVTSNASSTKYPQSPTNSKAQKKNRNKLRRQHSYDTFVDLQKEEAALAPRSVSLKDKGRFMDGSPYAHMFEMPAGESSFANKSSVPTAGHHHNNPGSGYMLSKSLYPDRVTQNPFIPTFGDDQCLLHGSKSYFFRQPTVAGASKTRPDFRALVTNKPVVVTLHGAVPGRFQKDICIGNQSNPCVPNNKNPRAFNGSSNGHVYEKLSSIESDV

| Ki [1] [nM] | Activity [2] [%] | logD [3] | Activity [4] [%] | Activity [5] [%] | logP [6] | Activity [7] [%] | Activity [8] [%] | Activity [9] [%] | Activity [10] [%] | Activity [11] [%] | Activity [12] [%] | Structure (SMILES) |
| --- | --- | --- | --- | --- | --- | --- | --- | --- | --- | --- | --- | --- |
| 3.09 |  |  |  |  |  |  |  |  |  |  |  | Oc1ccc2nc(CN3CCC(Cc4ccccc4)CC3)[nH]c2c1 |
| 5.75 | 104 | 3.54 | 59 | 58.1 | 3.54 | 108 | 89.3 | 92.8 | 95.5 | 97 | 93 | CS(=O)(=O)Nc1ccc2nc(CN3CCC(Cc4ccc(I)cc4)CC3)[nH]c2c1 |
